MIN6 prolif: inducers of MIN6 beta-cell proliferation, primary screen, ATP luminescence, uHTS; proliferation, % at 10 µM; 330,000 compounds, 0.29% hits; AID 2380, 2010; MIN6 cells proliferation, ATPlite luminescence, 48 h; cells starved in 0.2% serum; 100% = growth in 10% serum;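 active = compounds whose signal lies at least 3.5 SD above the mean of all wells on their plate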;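 note: 0% = DMSO-treated cells in low-serum medium and 100% = 10% serum control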
MsrA act: bovine MsrA enzyme activators, primary screen, biochemical, absorbance, HTS. 360,000 compounds, 0.3% hits. purified bovine MsrA, absorbance read-out. Methionine sulfoxide reductase A (Bos taurus). activation, % at 10.6 µM. AID 602163, 2012; in the data active = activation above about 7.5%;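 note: 0% = vehicle and 100% = reference activator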
MsrA inh: bovine MsrA enzyme inhibitors, primary screen, biochemical, absorbance, HTS. 360,000 compounds, 0.75% hits. AID 651718, 2012. inhibition, % at 15.5 µM. Methionine sulfoxide reductase A (Bos taurus). purified bovine MsrA, absorbance read-out; in the data active = inhibition above about 4.5%;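 note: 0% = vehicle wells with enzyme and 100% = reference inhibitor wells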
MT1-MMP act inh: blockers of MT1-MMP proenzyme processing, primary screen, HT1080 RFP-PRO-GFP cells, GFP/RFP fluorescence. Matrix metalloproteinase-14 (Homo sapiens), P50281. GFP/RFP ratio fluorescence, overnight; percent of plate control window, DMSO zero. GFP/RFP ratio change, % at 20 µM. 360,000 compounds, 0.061% hits;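 active = GFP/RFP ratio change of at least 30% with cell ATP level not reduced by more than half and red fluorescence within 50% of control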
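system = RFP-PRO-GFP reporter HT1080 cells | dosing = 20 µM single dose, 1% DMSO | timing = overnight cell settling, then overnight compound exposure, 37 °C, 5% CO2 | read-out basis = GFP/RFP fluorescence ratio | controls = DMSO and RFP-L50D-GFP cell wells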
SKN-1 block: suppressors of acrylamide-induced Pgst-4::GFP reporter in worms, primary screen, SKN-1 inhibitor project, whole organism, uHTS, GFP/RFP fluorescence ratio, strain VP596. 360,000 compounds, 0.49% hits. inhibition, % at 21.8 µM. C. elegans VP596 Pgst-4::GFP/RFP ratio, 24 h;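 active = interference check ratio from 0.5 to 1.5 plus GFP to RFP signal ratio inhibition reaching or exceeding a fixed threshold, cut at about 30% in these data, passing the limit was not always enough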
DAGLB inhibitor: DAGLB lipase inhibitors, primary screen, biochemical, fluorescence, HTS; HEK293T DAGLB membrane lysate, EnzChek fluorogenic substrate; inhibition, % at 5.17 µM; 340,000 compounds, 0.059% hits; in the data active = inhibition above about 34%;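 note: 0% = enzyme with vehicle and 100% = wells lacking enzyme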
Target sequence (Q8NCG7 whole entry, looked up): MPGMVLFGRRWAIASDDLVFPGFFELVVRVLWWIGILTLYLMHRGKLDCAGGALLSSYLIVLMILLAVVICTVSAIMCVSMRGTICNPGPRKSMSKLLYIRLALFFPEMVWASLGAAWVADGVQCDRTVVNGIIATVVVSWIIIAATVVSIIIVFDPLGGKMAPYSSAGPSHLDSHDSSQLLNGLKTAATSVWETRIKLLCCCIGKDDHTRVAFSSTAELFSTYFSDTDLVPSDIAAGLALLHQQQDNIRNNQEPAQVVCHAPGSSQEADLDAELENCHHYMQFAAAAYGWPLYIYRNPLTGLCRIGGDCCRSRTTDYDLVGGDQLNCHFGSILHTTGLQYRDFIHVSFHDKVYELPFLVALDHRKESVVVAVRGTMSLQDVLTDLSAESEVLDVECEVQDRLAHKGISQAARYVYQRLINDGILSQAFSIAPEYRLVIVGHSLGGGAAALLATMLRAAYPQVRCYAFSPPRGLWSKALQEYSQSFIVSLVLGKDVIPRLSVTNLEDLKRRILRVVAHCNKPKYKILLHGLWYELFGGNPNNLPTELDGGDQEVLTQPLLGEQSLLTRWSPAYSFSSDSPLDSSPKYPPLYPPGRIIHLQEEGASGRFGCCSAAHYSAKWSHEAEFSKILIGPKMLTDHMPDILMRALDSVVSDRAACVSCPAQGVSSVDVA
* marks the source's active call; other numbers are inactive results; x = not tested or not shown. The list is not random: actives were taken first. Their share in the collection is about 1.8%.

SMILES	MIN6 prolif	MsrA act	MsrA inh	MT1-MMP act inh	SKN-1 block	DAGLB inhibitor
COc1ccc2c(c1)sc1nc(-c3ccccc3)cn12	-4	-2	0	17	37*	-9
COc1cc(/C=N\NS(=O)(=O)c2ccccc2)cc(OC)c1OC	-3	-3	0	0	10	0
CN(C)Cc1c(C(C)(C)O)[nH]c2cc(C(F)(F)F)ccc12	x	x	-1	x	x	x
Clc1cccc(-c2ccc(/C=N/n3cnnc3)o2)c1	-3	-12	4.6*	2	6	1
C=CCSc1ncc(-c2ccccc2)cn1	-3	-2	1	6	73*	-9
O=C(/C=C\Nc1ccccn1)c1ccc(Cl)cc1	-4	-14	1	7	41*	-8
Cc1nc2ccc(N=NC3=C(O)CC(C)(C)CC3=O)cc2s1	0	-5	2	3	1	1
Cc1cccc(C)c1OCC(=O)Nc1nnc(C2CCCO2)s1 (stereo not drawn)	-3	-11	0	-6	37*	-1
c1ccc(-c2csc(N3CCN(c4ccccn4)CC3)n2)cc1	-3	-4	1	9	47*	-14
CCN(CC)CCCN1C(=O)C(=O)/C(=C(/O)c2cc(C)ccc2C)C1c1cccnc1 (stereo not drawn)	2	-8	2	-3	0	1
COc1ccc(S(=O)(=O)Nc2cc3c4c(oc3c3ccccc23)CC(C)(C)CC4=O)cc1	-6	-1	1	-26	35*	1
COc1ccc(-n2c(SCC(=O)NCc3ccco3)nc3sc4c(c3c2=O)CCN(C)C4)cc1	-2	-5	3	-13	7	1
COc1ccc(CCNc2ccc(C)cc2)cc1	-1	-1	0	9	12	-13
CCOC(=O)c1c(C)[nH]c(C(=O)N2CCN(C(=O)OCC)CC2)c1C	0	-4	0	1	4	0
O=C(/C=C/Nc1ccc(Br)cc1F)c1ccco1	-5	-1	2	-7	76*	-5
Nc1nc(N)nc(-c2cccc(Br)c2)n1	x	-11	1	-6	12	0
CCCCCCn1c(N2CCC(C(N)=O)CC2)nc2c1c(=O)n(C)c(=O)n2C	0	-5	-2	0	45*	0
Cc1cc(NN)nc(NS(=O)(=O)c2ccccc2)n1	-1	0	1	0	-6	x
COCCN1C(=O)CC(NNC(=O)c2ccc(S(=O)(=O)N3CCCC3)cc2)C1=O (stereo not drawn)	-2	0	-1	0	101*	1
CCC(=O)Nc1nc(CC(=O)Nc2ccccc2OC)cs1	-2	-4	2	3	35*	0
CCOC(=O)C1CCCN(C(=O)c2ccc3c(c2)N(Cc2ccccc2)C(=O)c2ccccc2S3=O)C1 (stereo not drawn)	-3	-3	0	0	8	2
Cc1cc2ccccn2c1C(=O)Nc1cccc(Cl)c1	-2	-4	2	-11	62*	-1
O=C(CSc1nnc(CNc2ccc(F)cc2)n1Cc1ccco1)NC1CC1	-1	-3	0	-10	46*	0
O=C(NCc1ccc(F)cc1)C1CCCN1S(=O)(=O)c1ccccc1C(F)(F)F (stereo not drawn)	0	-1	0	1	-4	1
COc1ccc(/C=C\c2nc(=O)c3ccccc3o2)cc1	-5	-5	4.7*	0	0	1
Cc1[nH]c2ccccc2c1SCc1ccccc1	-5	-1	0	0	40*	-1
C[C@@H]1ON(C)[C@H]2C[C@H]3c4[nH]c5cccc(-c6ccccc6)c5c4CCN3C[C@@H]12	x	x	1	x	x	x
COc1ccc(N2C(=O)c3n[nH]c(C)c3C2c2ccc(F)cc2)cc1 (stereo not drawn)	x	x	2	x	x	x
